# Compound activity from PubChem BioAssay.
# The list is not random: actives were taken first. Their share in the collection is about 1.2%.
# PP5 inh: PP5 phosphatase inhibitors, primary screen, biochemical, fluorescence | 320,000 tested, 0.18% active | purified PP5c, OMFP substrate fluorescence | inhibition, % at 6.7 µM | AID 1987, 2009 | Serine/threonine-protein phosphatase 5 (Homo sapiens), P53041;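 active = inhibition above the campaign's mean inhibition across all tested compounds plus 3 SD, cut at about 9.5% in these data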;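 also: 0% = DMSO only and 100% = 100 µM cantharidin control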
# PP1 counter: PP1-alpha phosphatase inhibitors, primary screen, counter-screen for PP5 inhibitor project, biochemical, fluorescence, OMFP substrate, single point; inhibition, % at 6.7 µM; AID 2235, 2010; purified PP1alpha; Serine/threonine-protein phosphatase PP1-alpha catalytic subunit (Homo sapiens), P62136; 320,000 tested, 0.9% active;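 active = inhibition above the mean inhibition of all tested compounds plus 3 SD, computed separately for each screening campaign, cut at about 15% in these data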
# Target sequence (P62136 whole entry, looked up): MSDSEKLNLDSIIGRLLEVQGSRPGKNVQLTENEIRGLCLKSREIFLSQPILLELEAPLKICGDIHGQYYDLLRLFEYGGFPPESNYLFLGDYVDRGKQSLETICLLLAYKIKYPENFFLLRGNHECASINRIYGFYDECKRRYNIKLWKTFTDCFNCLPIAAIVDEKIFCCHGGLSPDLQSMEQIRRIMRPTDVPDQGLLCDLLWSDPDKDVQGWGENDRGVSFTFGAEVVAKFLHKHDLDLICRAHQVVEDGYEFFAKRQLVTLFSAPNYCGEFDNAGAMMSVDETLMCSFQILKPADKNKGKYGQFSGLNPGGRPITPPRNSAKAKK
# proCasp7 act: procaspase-7 activators, primary screen, counter-screen for procaspase-3 activator project, biochemical, absorbance, HTS, human; AID 463210, 2010; recombinant procaspase-7, Ac-DEVD-pNA absorbance 405 nm; D23A/D198A/D206A triple mutant, cannot self-cleave; scale: DMSO 0, 5 µM enzyme 100; Caspase-7 (Homo sapiens), P55210; activation, % at 8.5 µM; 330,000 tested, 0.093% active;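 active = percent activation above the screen-wide mean plus 3 SD, cut at about 25% in these data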
#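 Assay system – Uncleavable procaspase-7 mutant enzyme · Quantity – 2 µM procaspase-7 mutant as dispensed · Times – 1 h preincubation, 2 h reaction · Dosing – single nominal 8.5 µM compound dose, 0.8% DMSO final · Buffer or medium – Zinc-free 50 mM HEPES buffer, pH 7.4, with NaCl and Triton X-100 · Detection – Epi-absorbance of released pNA at 405 nm, two timepoints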
# proCasp3 act: activators of human procaspase-3 D3A mutant, primary screen, biochemical, absorbance, PC-3 D3A mutant, single concentration; recombinant procaspase-3 D3A, Ac-DEVD-pNA absorbance 405 nm; activation, % at 8.5 µM; Caspase-3 (Homo sapiens), P42574; AID 463141, 2010; 330,000 tested, 0.11% active;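 active = activation above the mean of all tested compounds plus 3 SD, cut at about 21% in these data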;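 also: 0% = DMSO alone and 100% = DMSO wells spiked with extra 5 µM PC-3 D3A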
# Target sequence (P42574 whole entry D9A/D28A/D175A): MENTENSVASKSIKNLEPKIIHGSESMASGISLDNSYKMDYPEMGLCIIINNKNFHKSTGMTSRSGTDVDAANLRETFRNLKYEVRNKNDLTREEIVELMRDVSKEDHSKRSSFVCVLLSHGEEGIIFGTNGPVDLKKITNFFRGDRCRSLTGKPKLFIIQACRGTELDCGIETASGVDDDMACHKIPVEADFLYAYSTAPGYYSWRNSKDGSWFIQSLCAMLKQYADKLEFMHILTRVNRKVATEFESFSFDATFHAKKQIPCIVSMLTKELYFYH
#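 Assay system – Procaspase-3 D3A mutant · Benchmarks – DMSO low control, extra-enzyme high control · Technique – 405 nm absorbance of p-nitroaniline, reads at 0 and 120 min · Doses – 8.5 µM nominal · Measure – % activation between DMSO and enzyme-spiked controls · Also added – Ac-DEVD-pNA chromogenic peptide substrate · Schedule – 1 h compound preincubation, 2 h substrate hydrolysis at 25 °C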
# PP1 confirm: PP1 phosphatase inhibitors, confirmation, biochemical, fluorescence, OMFP substrate, triplicate; inhibition, % at 6.7 µM; 1,900 tested, 52% active; shares compounds with PP1 counter; purified PP1alpha;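 active = mean PP1 inhibition above a set limit taken from the earlier primary screen, cut at about 15% in these data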
# PP5 inh counter: PP5 phosphatase inhibition by PP1 hits, confirmation, counter-screen for PP1 inhibitor project, biochemical, fluorescence, triplicate; shares compounds with PP1 counter; purified PP5c, OMFP fluorescence; inhibition, % at 6.7 µM; 1,900 tested, 4% active; AID 2360, 2010;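 active = mean PP5 inhibition over triplicate wells above about 9.5% taken from the earlier PP1 screen, limit read from the data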
# The depositor's hits bear a star; nt = no result given.
SMILES,PP5 inh,PP1 counter,proCasp7 act,proCasp3 act,PP1 confirm,PP5 inh counter
O=C(CSc1nnc(-c2ccccc2O)o1)Oc1ccc(OCc2ccccc2)cc1,2.2,23.8*,3.2,0.7,29.5*,-4.9
O=C(Nc1ccc(F)cc1)Nc1ccc(N2CCCC2)c(S(=O)(=O)Nc2ccccc2Cl)c1,2.4,24.4*,1.0,2.5,9.9,4.6
O=C(Nc1ccccc1Oc1cccnc1)C1CCCN(Cc2ccc(F)cc2)C1 (stereo unspecified),0.1,49.8*,-7.2,7.6,-1.7,-3.2
O=C(Nc1ccc(Cl)c(Cl)c1)Nc1ccc(N2CCCC2)c(S(=O)(=O)Nc2ccccc2Cl)c1,2.9,17.8*,-9.2,-12.9,13.8,-0.4
O=[N+]([O-])c1ccc(O)c(P(=O)(c2ccccc2)c2ccccc2)c1,-1.2,2.2,-5.8,-7.2,nt,nt
C/C(=N\NC(=O)COc1ccc(C)cc1Br)c1cc([N+](=O)[O-])cs1,2.0,22.0*,7.9,0.9,23.5*,1.5
Cc1onc(-c2c(F)cccc2Cl)c1C(=O)Nc1cccc(S(=O)(=O)NC2=NCCC2)c1,-0.7,-2.7,2.1,-1.7,nt,nt
O=C1NC(=O)/C(=C\c2ccc(OCc3cccc([N+](=O)[O-])c3)cc2)N1,-0.3,43.2*,6.5,-1.8,19.7*,-0.4
CCc1cccc(N(CC(=O)NC2CCCCC2)C(=O)c2csnn2)c1,-0.5,-2.4,-4.4,0.4,nt,nt
CCOc1ccc(NC(=O)CN(C)C(=O)Cn2c(=O)oc3ccccc32)cc1OCC,-2.1,41.2*,-1.9,3.7,-4.1,-5.9
COc1ccc(S(=O)(=O)Nc2ccc3c(c2)C(=O)N([C@H](C)CO)C[C@H](C)[C@@H](CN(C)S(=O)(=O)c2cccs2)O3)cc1,nt,nt,6.8,-1.3,nt,nt
CN(CC(=O)Nc1cccc(F)c1)C(=O)c1cc(S(=O)(=O)N2CCCCC2)ccc1N1CCOCC1,-0.6,0.6,11.4,10.8,nt,nt
COc1cccc(NC(=O)C2C3C=CC(C3)C2C(=O)O)c1 (stereo unspecified),-1.6,-0.2,6.2,2.6,nt,nt
CC(=O)C(Cc1ccccc1)NC(=O)COC(=O)c1cccc(C)c1[N+](=O)[O-] (stereo unspecified),nt,nt,13.3,1.6,nt,nt
C=CCn1c(SCC(=O)Nc2ccc(C(=O)O)cc2)nc2sc(C)c(C)c2c1=O,0.7,-0.5,2.0,5.4,nt,nt
O=C(COC(=O)COc1ccccc1F)NCCc1ccc(F)cc1,-0.2,-3.0,9.4,6.3,nt,nt
Cc1ccccc1-n1nc(C(=O)O)cc1-c1ccccc1,4.0,36.2*,-8.2,0.8,33.2*,-4.8
CC(Sc1ccc(Cl)cc1)C(=O)N(C)CC(=O)Nc1ccc(N2CCOCC2)cc1 (stereo unspecified),3.4,-4.1,-0.6,-3.5,nt,nt
CCN1CCN(Cc2ccc(NC(=O)c3cc(NC(=O)C4=NN(c5ccccc5)C(=O)C4)cc(OC)c3)cc2C(F)(F)F)CC1,4.7,17.6*,-11.5,4.5,-5.8,-1.7
CCOc1ccc(NC(=O)CN(C)C(=O)C2CCCC2)cc1OCC,0.0,-2.7,-12.3,-0.7,nt,nt
O=c1c2ccccc2nc(N/N=C/c2ccc(O)cc2)n1O,-1.2,-2.9,16.0,6.1,nt,nt
CC1=NN(c2nc(-c3ccccc3)cs2)C(=O)C1,1.0,20.4*,-1.0,-5.9,-0.3,10.1*
COc1cc(/C=C(/C#N)C(=O)Nc2ccccc2)c(Br)cc1OCc1ccc(C(=O)O)cc1,0.4,5.2,3.6,-5.9,nt,nt
N#C/C(=C/c1ccc(Sc2nc3ccccc3[nH]2)o1)c1cccc(F)c1,5.5,6.1,-10.8,-11.6,nt,nt
O=C(O)c1cc(-c2ccccc2)n(-c2ccccc2)n1,0.7,24.2*,2.8,11.0,28.1*,-2.8
SMILES,PP5 inh,PP1 counter,proCasp7 act,proCasp3 act,PP1 confirm,PP5 inh counter
O=C1C(Cc2ccccc2)Nc2ncnc(N3CCc4ccccc4C3)c2N1Cc1ccc(Br)cc1 (stereo unspecified),2.2,19.9*,-6.2,3.7,14.7,-0.7
COC(=O)c1ccc2c(c1)NC(=O)C1CCCN21 (stereo unspecified),0.3,1.3,-5.1,13.4,nt,nt
N#Cc1c(-c2ccc(Cl)cc2)cc(-c2cccs2)nc1SCC(=O)O,2.5,46.8*,-19.8,-12.4,49.0*,-4.9
CC[C@H](C)[C@@H](C(=O)NCCCCCCCCCCC(=O)N1CCN(C(=O)OC(C)(C)C)CC1)n1cc(CCCCCNC(=O)OC(C)(C)C)nn1,5.3,0.3,4.4,-3.0,nt,nt
O=c1c2cc3c(cc2[nH]c(=S)n1C1CCN(Cc2ccccc2)CC1)OCO3,0.7,0.6,0.4,3.5,nt,nt
Cc1ccc(C)c(C(C)NC(=O)C2C3CCC(O3)C2C(=O)O)c1 (stereo unspecified),82.0*,79.8*,10.9,0.6,33.1*,43.3*
O=C1N=C(N2CCN(c3cccc4ccccc34)CC2)S/C1=C/c1cccs1,3.2,23.6*,2.0,-8.8,18.9*,-2.5
Cc1ccc(C(C)NC(=O)C2CCCC2)c(C)c1 (stereo unspecified),-3.1,-5.4,12.2,-1.6,nt,nt
CC(C)c1ccc2c(c1)C(N1CCNCC1)Cc1ccc(F)cc1S2 (stereo unspecified),3.5,19.4*,0.0,-2.8,-1.1,-0.9
O=C(O)c1ccccc1-c1nc2ccccc2c(=O)n1O,4.2,24.6*,16.6,2.5,29.9*,1.4
CCCCN(C(=O)Cc1ccc(S(=O)(=O)N2CCOCC2)s1)c1ccccc1,5.6,-3.9,1.2,-7.9,nt,nt
Cc1ccc(NC(=O)CN2C(=O)N/C(=C/c3ccccc3OCc3cccc(C(=O)O)c3)C2=O)cc1,1.9,51.7*,-7.4,-6.5,33.3*,-5.7
Cc1ccc(Nc2c(-c3ccccn3)nc3ccc(C)cn23)cc1,4.7,71.1*,-8.7,-23.3,41.5*,1.0
O=C(O)c1ccc(N=Nc2c(O)ccc3ncccc23)cc1,4.1,21.0*,7.1,-12.1,14.3,0.4
COC(=O)c1ccccc1NC(=O)CSc1nc(N)cc(=O)[nH]1,0.8,26.2*,1.8,-1.4,-6.9,-7.2
Cc1ccc(NC(=O)C2CCN(S(=O)(=O)c3ccc(N4CCCC4=O)cc3)CC2)cc1Cl,3.5,1.9,-3.5,2.4,nt,nt
Cc1noc(NS(=O)(=O)c2ccc(NC(=O)Nc3ccc(Cl)c(Cl)c3)cc2)c1C,6.0,17.7*,-4.9,-12.2,10.8,0.0
Cc1ccc(N2CC(C(=O)NCCS(=O)(=O)N3CCN(c4ccccc4)CC3)CC2=O)cc1C (stereo unspecified),-1.3,-5.0,-1.7,0.8,nt,nt
O=C(Nc1ccc(C(=O)N2CCC(N3CCCC3)CC2)cc1)c1ccc(Br)o1,0.9,-3.4,0.2,0.8,nt,nt
CCN(CC(=O)NCc1ccc(F)cc1)C(=O)Cc1ccc(OC)cc1,4.1,1.9,3.5,4.3,nt,nt
